Experimental data published in ChEMBL document CHEMBL1148584, “Effect of polyamine homologation on the transport and biological properties of heterocyclic amidines” (J Med Chem, 2006).

How the values were obtained:
L1210 [1] = assay: Intracellular level of conjugate in L1210 cells in the presence of DFMO at 50 uM; format: functional, cell-based; details: Mus musculus
Method in brief: (§1)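 L1210 cells in RPMI 1640/10% FCS with 2 mM aminoguanidine, seeded at 4 × 10⁴ cells/mL. Conjugate, with or without 5 mM DFMO, added at seeding; cells cultured 48 h, washed in cold NaCl, and extracted with 0.2 N HClO₄. Conjugate and free putrescine, spermidine and spermine quantified by ion-pair HPLC (UV 254 nm, fluorescence ex 345/em 455 nm); normalised to protein. Student's t-test, p<0.05.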

CHO = assay: Cellular uptake in CHO cells at 50 uM; format: ADME, cell-based, Cricetulus griseus; details: chinese hamster
Method in brief: (§2)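 CHO (RPMI 1640, 10% FCS, 2 mM aminoguanidine) and CHO-MG (plus L-proline) cells seeded at 2 × 10⁵ cells/mL. Conjugate added 24 h after seeding and cells harvested 24 h later, then washed in cold 0.14 M NaCl and sonicated in 0.2 N HClO₄. Supernatant analysed by ion-pair reversed-phase HPLC (n-octanesulfonate), expressed as nmol/mg protein; mean ± SD of three determinations.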

CHO-MG [2] = assay: Cellular uptake in CHO-MG cells at 50 uM; format: ADME, cell-based, Cricetulus griseus; details: chinese hamster; method in brief: as §2
[3] = Selectivity for uptake CHO cell line over CHO-MG cell line at 50 uM; format: functional, Cricetulus griseus
Method in brief: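 Ratio of intracellular conjugate level in CHO over CHO-MG cells. Both lines were exposed to conjugate 24 h after seeding at 2 × 10⁵ cells/mL, for 24 h with 2 mM aminoguanidine in the medium. Levels were measured by ion-pair HPLC of perchloric extracts and normalised to protein (nmol/mg).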

L1210 [4] = assay: Intracellular level of putrescine in L1210 cells in the absence of DFMO at 50 uM; format: functional, cell-based; details: Mus musculus; method in brief: as §1
L1210 [5] = assay: Intracellular level of spermidine in L1210 cells in the presence of DFMO at 50 uM; format: functional, cell-based; details: Mus musculus; method in brief: as §1
L1210 [6] = assay: Intracellular level of spermine in L1210 cells in the absence of DFMO at 50 uM; format: functional, cell-based; details: Mus musculus; method in brief: as §1
Phosphodiesterase 1 = Phosphodiesterase 1 (Bos taurus, UniProt Q01061+P14100); assay: Inhibition of bovine calmodulin-activated cAMP dependent phosphodiesterase; format: protein assay
Method in brief: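 Crude bovine heart PDE preparation containing calmodulin and Ca²⁺ (0.2 milliunit). Incubated 20 min at 37 °C with 0.1 mM [8-³H]cAMP and graded drug concentrations in 30 mM Tris-HCl, 3 mM MgSO₄, 0.6 mM AMP. Stopped with ZnSO₄; Ba(OH)₂ precipitated AMP with BaSO₄; supernatant radioactivity counted. IC50 is the concentration giving 50% inhibition.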

L1210 [7] = assay: Intracellular level of putrescine in L1210 cells in the presence of DFMO at 50 uM; format: functional, cell-based; details: Mus musculus; method in brief: as §1
L1210 [8] = assay: Intracellular level of spermidine in L1210 cells in the absence of DFMO at 50 uM; format: functional, cell-based; details: Mus musculus; method in brief: as §1
L1210 [9] = assay: Intracellular level of spermine in L1210 cells in the presence of DFMO at 50 uM; format: functional, cell-based; details: Mus musculus; method in brief: as §1
L1210 [10] = assay: Intracellular level of conjugate in L1210 cells in the absence of DFMO at 50 uM; format: functional, cell-based; details: Mus musculus; method in brief: as §1
CHO-MG [11] = assay: Inhibition of cell growth in CHO-MG cells in the presence of DFMO; format: functional, cell-based; details: Cricetulus griseus
Method in brief: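 L1210 cells seeded at 5 × 10⁴ cells/mL with conjugate added at seeding; CHO/CHO-MG plated at 2 × 10³ cells/mL with conjugate added after overnight (24 h). 5 mM DFMO added together with conjugate; medium contains 2 mM aminoguanidine. After 48 h, growth read by MTT formazan absorbance at 540 nm. IC50 is 50% growth inhibition; mean of three determinations.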

L1210 [12] = assay: Intracellular level of conjugate in L1210 cells in the presence of DFMO at 25 uM; format: functional, cell-based; details: Mus musculus; method in brief: as §1
L1210 [13] = assay: Intracellular level of putrescine in L1210 cells in the absence of DFMO at 25 uM; format: functional, cell-based; details: Mus musculus; method in brief: as §1
L1210 [14] = assay: Intracellular level of spermidine in L1210 cells in the presence of DFMO at 25 uM; format: functional, cell-based; details: Mus musculus; method in brief: as §1
L1210 [15] = assay: Intracellular level of spermine in L1210 cells in the absence of DFMO at 25 uM; format: functional, cell-based; details: Mus musculus; method in brief: as §1
L1210 [16] = assay: Intracellular level of spermine in L1210 cells in the presence of DFMO at 25 uM; format: functional, cell-based; details: Mus musculus; method in brief: as §1
L1210 [17] = assay: Intracellular level of putrescine in L1210 cells in the presence of DFMO at 25 uM; format: functional, cell-based; details: Mus musculus; method in brief: as §1
L1210 [18] = assay: Intracellular level of spermidine in L1210 cells in the absence of DFMO at 25 uM; format: functional, cell-based; details: Mus musculus; method in brief: as §1
L1210 [19] = assay: Intracellular level of conjugate in L1210 cells in the absence of DFMO at 25 uM; format: functional, cell-based; details: Mus musculus; method in brief: as §1

`CNc1ccc(C2c3ccccc3N=C(NCCCCN)C2(C)C)cc1` (centres undefined) showed a Drug uptake (L1210 [1]) of 0.33 nmol/mg, a Drug uptake (CHO) of 5.3 nmol/mg and a Drug uptake (CHO-MG [2]) of 5.9 nmol/mg. It also gave a Selectivity ratio [3] of 0.9, a Drug uptake (L1210 [4]) of 1.9 nmol/mg and a Drug uptake (L1210 [5]) of 1.8 nmol/mg. It also gave a Drug uptake (L1210 [6]) of 8.6 nmol/mg, an IC50 (Phosphodiesterase 1) of 373 µM and a Drug uptake (L1210 [7]) of 1 nmol/mg. The Drug uptake (L1210 [8]) was 20 nmol/mg, the Drug uptake (L1210 [9]) was 6.6 nmol/mg and the Drug uptake (L1210 [10]) was 0.6 nmol/mg.
`NCCCCNCCCN` [SPERMIDINE] gave an IC50 (Phosphodiesterase 1) of over 500 µM and an IC50 (CHO-MG [11]) of over 100 µM.
With `NCCCCN` [PUTRESCINE] the IC50 (Phosphodiesterase 1) was over 500 µM and the IC50 (CHO-MG [11]) was over 100 µM.
`CNc1cccc2c1[C@H](C)C[C@]1(C)C(NCCCNCCCCN)=Nc3ccccc3[C@H]21` showed a Drug uptake (L1210 [12]) of 1.3 nmol/mg, a Drug uptake (CHO) of 1.3 nmol/mg and a Drug uptake (CHO-MG [2]) of 1.2 nmol/mg. It also gave a Selectivity ratio [3] of 1, a Drug uptake (L1210 [13]) of 1 nmol/mg and a Drug uptake (L1210 [14]) of 1.5 nmol/mg. For the same compound, the Drug uptake (L1210 [15]) was 11 nmol/mg, the Drug uptake (L1210 [16]) was 8.9 nmol/mg and the IC50 (Phosphodiesterase 1) was 22 µM. It also gave an IC50 (CHO-MG [11]) of over 100 µM, a Drug uptake (L1210 [17]) of 0.02 nmol/mg and a Drug uptake (L1210 [18]) of 24 nmol/mg. The Drug uptake (L1210 [19]) was 1.2 nmol/mg.
